The text below walks through data of ChEMBL document CHEMBL1121728, “Synthesis and antitumor activity of an acyclonucleoside derivative of 5-fluorouracil” (1981).

Each structure is given as a SMILES string.

The subject of experiment [1] is P388. Briefly: Compound was evaluated for the median survival time of mice infected with P388 leukemia at a dose of 20 […] in q.d. 1-4 schedule. The class given is functional, Mus musculus. The method in brief: (§1)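 Male B6D2F1J mice, five per group, received 10^6 P388 leukemia cells ip on day 0. Treatment was ip in water on q.d. 1-4, b.i.d. × 4 or q.d. 1-9 schedules. Survival was recorded, and increase in life span (ILS) was calculated relative to untreated controls. Toxicity was judged by weight loss.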

Experiment [2] deals with P388. In words: Compound was evaluated for the 7-day percent change in weight of mice infected with P388 leukemia at a dose of 40 […] in q.d. 1-4 schedule. Format: functional, Mus musculus. A digest of the protocol: (§2)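 Groups of five male B6D2F1J mice were inoculated ip with 10^6 P388 cells on day 0. Drugs were given ip in water on q.d. 1-4, b.i.d. × 4 or q.d. 1-9 schedules. Animals were weighed on days 1 and 7, and weight change was expressed as a percentage.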

In experiment [3] the test system is P388. Briefly: Compound was evaluated for the 7-day percent change in weight of mice infected with P388 leukemia at a dose of 40 […] in b.i.d. x 4 schedule. Format: functional, Mus musculus. The method in brief:
as §2

Experiment [4] concerns P388. Briefly: Compound was evaluated for the 7-day percent change in weight of mice infected with P388 leukemia at a dose of 20 […] in b.i.d. x 4 schedule. Format: functional, Mus musculus. A digest of the protocol: as §2
Experiment [5] deals with P388. Briefly: Compound was evaluated for the median survival time of mice infected with P388 leukemia at a dose of 40 […] in b.i.d. x 4 schedule. Format: functional, Mus musculus.
Experiment [6] deals with P388. In words: Compound was evaluated for the 7-day percent change in weight of mice infected with P388 leukemia at a dose of 40 […] in q.d. 1-9 schedule. The class given is functional, Mus musculus. A digest of the protocol: as §2
The subject of experiment [7] is P388. Briefly: Compound was evaluated for the 7-day percent change in weight of mice infected with P388 leukemia at a dose of 20 […] in q.d. 1-4 schedule. The class given is functional, Mus musculus. The method in brief: as §2
The subject of experiment [8] is P388. Briefly: Percent increase in life span against mice infected with P388 leukemia at a dose of 20 […] in q.d. 1-9 schedule. Format: functional, Mus musculus. A digest of the protocol: as §1
In experiment [9] the test system is L1210. In words: Inhibition against L1210 mouse leukemia cells. Format: functional. The following applies: read-out: ID50 (the source's name). A digest of the protocol: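 Growth inhibition of L1210 mouse leukemia cells in culture, reported as ID50 (molar concentration).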
The subject of experiment [10] is P388. In words: Compound was evaluated for the median survival time of mice infected with P388 leukemia at a dose of 40 […] in q.d. 1-9 schedule. The class given is functional, Mus musculus. A digest of the protocol:
as §1

In experiment [11] the test system is P388. Briefly: Compound was evaluated for the median survival time of mice infected with P388 leukemia at a dose of 40 […] in q.d. 1-4 schedule. The class given is functional, Mus musculus. A digest of the protocol:
as §1

The subject of experiment [12] is P388. Briefly: Compound was evaluated for the median survival time of mice infected with P388 leukemia at a dose of 20 […] in b.i.d. x 4 schedule. Format: functional, Mus musculus. A digest of the protocol: as §1
Experiment [13] has as its system P388. Briefly: Compound was evaluated for the median survival time of mice infected with P388 leukemia at a dose of 20 […] in q.d. 1-9 schedule. The class given is functional, Mus musculus. The method in brief:
as §1

The subject of experiment [14] is L1210. Briefly: Inhibition against L1210 mouse leukemia cells; No effect. Format: functional. The following applies: read-out: ID50 (the source's name).
Experiment [15] deals with L1210. Briefly: Inhibition against L1210 mouse leukemia cells; Inactive. Format: functional. The following applies: read-out: ID50 (the source's name).
Experiment [16] has as its system P388. Briefly: Compound was evaluated for the median survival time of mice infected with P388 leukemia at a dose of 200 […] in q.d. 1-4 schedule. The class given is functional, Mus musculus. The method in brief:
as §1

Experiment [17] relates to P388. In words: Compound was evaluated for the 7-day percent change in weight of mice infected with P388 leukemia at a dose of 50 […] in q.d. 1-4 schedule. Format: functional, Mus musculus. A digest of the protocol: (§3)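 Male B6D2F₁J mice in groups of five received 10⁶ P388 cells ip on day 0. Compound was then given ip in water on the stated schedule. Body weights were taken on days 1 and 7, and the change is expressed as a percentage. Survival was also recorded as percent increase in life span.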

The test system of experiment [18] is P388. In words: Compound was evaluated for the median survival time of mice infected with P388 leukemia at a dose of 400 […] in b.i.d. x 4 schedule. Format: functional, Mus musculus. A digest of the protocol:
as §1

Experiment [19] has as its system P388. In words: Compound was evaluated for the median survival time of mice infected with P388 leukemia at a dose of 50 […] in b.i.d. x 4 schedule. The class given is functional, Mus musculus. A digest of the protocol:
as §1

For experiment [20], the system named is P388. In words: Compound was evaluated for the median survival time of mice infected with P388 leukemia at a dose of 120 […] in q.d. 1-9 schedule. The class given is functional, Mus musculus. The method in brief: as §1
The subject of experiment [21] is P388. In words: Compound was evaluated for the median survival time of mice infected with P388 leukemia at a dose of 60 […] in q.d. 1-9 schedule. Format: functional, Mus musculus. A digest of the protocol: as §1
Experiment [22] deals with P388. Briefly: Compound was evaluated for the median survival time of mice infected with P388 leukemia at a dose of 100 […] in q.d. 1-4 schedule. The class given is functional, Mus musculus. A digest of the protocol: as §1
Experiment [23] deals with P388. Briefly: Compound was evaluated for the 7-day percent change in weight of mice infected with P388 leukemia at a dose of 100 […] in b.i.d. x 4 schedule. The class given is functional, Mus musculus. The method in brief: as §3
Experiment [24] has as its system P388. In words: Compound was evaluated for the median survival time of mice infected with P388 leukemia at a dose of 240 […] in q.d. 1-9 schedule. The class given is functional, Mus musculus. The method in brief: as §1
The subject of experiment [25] is P388. In words: Compound was evaluated for the 7-day percent change in weight of mice infected with P388 leukemia at a dose of 240 […] in q.d. 1-9 schedule. Format: functional, Mus musculus. The method in brief: as §3
Experiment [26] has as its system P388. Briefly: Compound was evaluated for the 7-day percent change in weight of mice infected with P388 leukemia at a dose of 50 […] in b.i.d. x 4 schedule. The class given is functional, Mus musculus. The method in brief:
as §3

In experiment [27] the test system is P388. Briefly: Compound was evaluated for the 7-day percent change in weight of mice infected with P388 leukemia at a dose of 120 […] in q.d. 1-9 schedule. Format: functional, Mus musculus. A digest of the protocol:
as §3

The subject of experiment [28] is P388. Briefly: Compound was evaluated for the 7-day percent change in weight of mice infected with P388 leukemia at a dose of 200 […] in q.d. 1-4 schedule. The class given is functional, Mus musculus. A digest of the protocol: as §3
For experiment [29], the system named is P388. Briefly: Compound was evaluated for the median survival time of mice infected with P388 leukemia at a dose of 100 […] in b.i.d. x 4 schedule. The class given is functional, Mus musculus. The method in brief: as §1
Experiment [30] deals with P388. Briefly: Compound was evaluated for the median survival time of mice infected with P388 leukemia at a dose of 200 […] in b.i.d. x 4 schedule. The class given is functional, Mus musculus. The method in brief:
as §1

Experiment [31] concerns P388. In words: Compound was evaluated for the median survival time of mice infected with P388 leukemia at a dose of 50 […] in q.d. 1-4 schedule. The class given is functional, Mus musculus. A digest of the protocol:
as §1

Experiment [32] concerns P388. In words: 7-day weight change in mice infected with P388 leukemia at a dose of 60 […] in q.d. 1-9 schedule.
The subject of experiment [33] is P388. Briefly: Compound was evaluated for the 7-day percent change in weight of mice infected with P388 leukemia at a dose of 200 […] in b.i.d. x 4 schedule. Format: functional, Mus musculus. The method in brief:
as §3

Experiment [34] relates to P388. Briefly: Percent increase in survival of P388 leukemic mice at a compound dose 400 mg/kg (b.i.d. x 4) or 240 mg/kg (q.d. 1-9) was given intraperitoneally in water. Format: functional, Mus musculus. A digest of the protocol: as §1
Experiment [35] deals with P388. In words: Compound was evaluated for the 7-day percent change in weight of mice infected with P388 leukemia at a dose of 400 […] in b.i.d. x 4 schedule. The class given is functional, Mus musculus. The method in brief:
as §3

Experiment [36] relates to P388. Briefly: Compound was evaluated for the 7-day percent change in weight of mice infected with P388 leukemia at a dose of 100 […] in q.d. 1-4 schedule. The class given is functional, Mus musculus. A digest of the protocol: as §3

Take `O=c1[nH]cc(F)c(=O)[nH]1` [FLUOROURACIL]: the Median survival in experiment [1] came out at 23 days; in [5], 12 days; in experiment [10], 12 days; in experiment [11], 10 days; in [12], 19 days; in [13], 21 days. In addition, the Weight change in [2] is given as -29%; in experiment [3] it was -12%; in experiment [4], 9%; in experiment [6], -23%; in experiment [7] it was -5%; in experiment [8] it was -2%. Besides, in experiment [9], the IC50 stood at 1 µM.
On to `O=c1[nH]c(=O)n(COCCO)cc1I`, for which the IC50 in experiment [14] turned out to be 1000 µM.
In the case of `Nc1nc(=O)n(COCCO)cc1F`, in experiment [15], the IC50 is 100 µM.
For `O=c1[nH]c(=O)n(COCCO)cc1Br`, in experiment [14], the IC50 was 1000 µM.
Regarding `O=c1[nH]c(=O)n(COCCO)cc1F`, the Median survival in experiment [16] stood at 17 days; in experiment [18], 21 days; in experiment [19], 16 days; in [20], 18 days; in experiment [21], 16 days; in [22], 15 days. Moreover, the Median survival came to 21 days in [24], 17 days in experiment [29], 20 days in experiment [30] and 14 days in experiment [31]. For the same compound, the Weight change in experiment [17] came out at 7%; in [23], 4%; in experiment [25], 0%; in experiment [26], 5%; in experiment [27] it was 0%; in [28], 6%. The results for the Weight change in [33], in [35] and in experiment [36] were 4%, 0% and 6%, respectively. In addition, the IC50 in [9] came to 17 µM. The compound further came in with a 7-day weight change in [32] of 8%. The Increase in experiment [34] came to 75%.
